From ChEMBL document CHEMBL3392953, “Synthesis and biological evaluation of furanoallocolchicinoids” (J Med Chem, 2015)
Blank lines part the entries; values can stand above or below the compound they belong to. Calls of active or inactive are those of the source. The calls are words filed in the database; no cut-off is given here.

What was measured:
[1] = test system: Mus musculus; test: Toxicity in C57BL/6 mouse assessed as interphase microtubule de-stabilizing activity by measuring leakage of rhodamine through the gut at 1 mg/kg, iv co-administered with rhodamine B by fluorimetry; type: organism-based; set-up: dose 1 mg/kg, route intravenous; settings: in vivo
In short: (§1)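 Intact mice, 6–8 wk, 3 per group; compound dissolved in DMSO at 20 mM, 4 µl diluted into 200 µl saline (1 mg/kg), mixed with 50 µl rhodamine B, single i.v. injection; controls DMSO plus rhodamine B. Killed 4 h later; organs cut, extracted in 0.3N acid in ethanol 2 h at 37 °C, centrifuged, supernatant fluorescence read with 540 nm filter.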

[2] = test system: Mus musculus; test: Toxicity in C57BL/6 mouse assessed as interphase microtubule de-stabilizing activity by measuring influx of rhodamine in to heart at 1 mg/kg, iv co-administered with rhodamine B by fluorimetry; type: organism-based; set-up: dose 1 mg/kg, route intravenous; settings: in vivo; in short: as §1
[3] = test system: Mus musculus; test: Toxicity in C57BL/6 mouse assessed as interphase microtubule de-stabilizing activity by measuring influx of rhodamine in to spleen at 1 mg/kg, iv co-administered with rhodamine B by fluorimetry; type: organism-based; set-up: dose 1 mg/kg, route intravenous; settings: in vivo; in short: as §1
[4] = Reduction in blood-brain barrier permeability in […]; type: ADME, tissue-based, C57BL/6, Endothelial cell; set-up: scale not given: the % may be the effect or the level left; settings: mouse; in short: as §1
[5] = test system: ASPC1; test: Cytotoxicity against human AsPC1 cells after 72 hrs by MTT assay; type: functional, cell-based; settings: ASPC1, 72 h
In short: (§2)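 Cells seeded at 3x10^5 cells/mL 24 h before assay (HEK293, AsPC-1 in DMEM; Jurkat, W1308 in RPMI-1640; 10% FCS, 2-ME). Tenfold dilutions from […] to 1 nM added; untreated cells as controls. 72 h incubation, MTT 250 µg/ml added for last 6 h, formazan dissolved in DMSO, OD read. IC50 from titration curves; inhibition index = 1 − OD(treated)/OD(control).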

[6] = test system: HEK293; test: Cytotoxicity against HEK293 cells after 72 hrs by MTT assay; type: functional, cell-based; settings: Homo sapiens, HEK293, 72 h; in short: as §2
[7] = test system: Jurkat; test: Cytotoxicity against human Jurkat cells after 72 hrs by MTT assay; type: functional, cell-based; in short: as §2
[8] = Cytotoxicity against mouse W1308 cells after 72 hrs by MTT assay; type: functional, cell-based; settings: W1308, 72 h; in short: as §2
[9] = test system: ASPC1; test: Growth inhibition of human AsPC1 cells at 100 uM after 72 hrs by MTT assay; type: functional; settings: ASPC1, 72 h, read-out: GI
[10] = test system: HEK293; test: Growth inhibition of HEK293 cells at 100 uM after 72 hrs by MTT assay; type: functional; settings: Homo sapiens, HEK293, 72 h; read-out: GI
[11] = test system: Jurkat; test: Growth inhibition of human Jurkat cells at 100 uM after 72 hrs by MTT assay; type: functional; settings: read-out: GI
[12] = Growth inhibition of mouse W1308 cells at 100 uM after 72 hrs by MTT assay; type: functional; settings: W1308, 72 h, read-out: GI
[13] = Inhibition of lamb brain tubulin polymerization assessed as reduction in microtubule assembly by spectrophotometry; set-up: species or system Ovis aries
In short: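 Tubulin purified from lamb brain by ammonium sulfate fractionation and ion-exchange chromatography. Assembly in 20 mM sodium phosphate, 1 mM EGTA, 10 mM MgCl2, 3.4 M glycerol, 1 mM GTP, pH 6.5, started by warming to 37 °C; turbidity followed at 350 nm over time. Inhibition plotted against ligand:tubulin molar ratio.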

[14] = Induction of apoptosis in mouse W1308 cells assessed as pre-apoptotic cells level at 200 nM after 48 hrs by 3,3'-dihexyloxacarbocyanine iodide and propidium iodide staining based flow cytometry (reference value: 17%); type: functional
[15] = Induction of apoptosis in mouse W1308 cells assessed as apoptotic cells level at 200 nM after 48 hrs by 3,3'-dihexyloxacarbocyanine iodide and propidium iodide staining based flow cytometry (reference value: 11%); type: functional
[16] = test system: HEK293; test: Induction of cell cycle arrest in HEK293 cells assessed as accumulation at G1 phase at 200 nM after 72 hrs by propidium iodide staining based flow cytometry (reference value: 76 +/ 5%); type: functional, Homo sapiens
[17] = test system: HEK293; test: Induction of cell cycle arrest in HEK293 cells assessed as accumulation at G2/M phase at 200 nM after 72 hrs by propidium iodide staining based flow cytometry (reference value: 21 +/- 2%); type: functional, Homo sapiens
[18] = test system: HEK293; test: Induction of apoptosis in HEK293 cells at 200 nM after 72 hrs by propidium iodide staining based flow cytometry (reference value: 3 +/- 1%); type: functional, Homo sapiens
[19] = test system: HEK293; test: Induction of cell cycle arrest in HEK293 cells assessed as G1/G2 phase ratio at 200 nM after 72 hrs by propidium iodide staining based flow cytometry (reference value: 3.6); type: functional, Homo sapiens
[20] = test system: Jurkat; test: Induction of cell cycle arrest in human Jurkat cells assessed as accumulation at G1 phase at 200 nM after 72 hrs by propidium iodide staining based flow cytometry (reference value: 72 +/ 4%); type: functional
[21] = test system: Jurkat; test: Induction of cell cycle arrest in human Jurkat cells assessed as accumulation at G2/M phase at 200 nM after 72 hrs by propidium iodide staining based flow cytometry (reference value: 27 +/ 2%); type: functional
[22] = test system: Jurkat; test: Induction of apoptosis in human Jurkat cells at 200 nM after 72 hrs by propidium iodide staining based flow cytometry (reference value: 0.9 +/ 0.2%); type: functional
[23] = test system: Jurkat; test: Induction of cell cycle arrest in human Jurkat cells assessed as G1/G2 phas e-ratio at 200 nM after 72 hrs by propidium iodide staining based flow cytometry (reference value: 2.7); type: functional
[24] = test system: ASPC1; test: Induction of cell cycle arrest in human AsPC1 cells assessed as accumulation at G1 phase at 200 nM after 72 hrs by propidium iodide staining based flow cytometry (reference value: 65 +/ 3%); type: functional
[25] = test system: ASPC1; test: Induction of cell cycle arrest in human AsPC1 cells assessed as accumulation at G2/M phase at 200 nM after 72 hrs by propidium iodide staining based flow cytometry (reference value: 34 +/ 3%); type: functional
[26] = test system: ASPC1; test: Induction of apoptosis in human AsPC1 cells at 200 nM after 72 hrs by propidium iodide staining based flow cytometry (reference value: 2.2 +/ 0.1%); type: functional
[27] = test system: ASPC1; test: Induction of cell cycle arrest in human AsPC1 cells assessed as G1/G2 phase ratio at 200 nM after 72 hrs by propidium iodide staining based flow cytometry (reference value: 1.9); type: functional
[28] = Induction of cell cycle arrest in mouse W1308 cells assessed as accumulation at G1 phase at 200 nM after 72 hrs by propidium iodide staining based flow cytometry (reference value: 43 +/ 2%); type: functional
[29] = Induction of cell cycle arrest in mouse W1308 cells assessed as accumulation at G2/M phase at 200 nM after 72 hrs by propidium iodide staining based flow cytometry (reference value: 56 +/ 1%); type: functional
[30] = Induction of apoptosis in mouse W1308 cells 200 nM after 72 hrs by propidium iodide staining based flow cytometry (reference value: 0.3 +/ 0.1); type: functional
[31] = Induction of cell cycle arrest in mouse W1308 cells assessed as G1/G2 phase ratio at 200 nM after 72 hrs by propidium iodide staining based flow cytometry (reference value: 0.8); type: functional
[32] = test system: ASPC1; test: Induction of apoptosis in human AsPC1 cells assessed as double nucleated cells level at 200 nM after 72 hrs by Hoechst 33342 and mitotracker red staining based confocal microscopy; type: functional, cell-based
In short: (§3)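 AsPC-1 cells grown overnight on coverslips, then cultured 72 h with compound at various concentrations in complete medium. Hoechst 33342 and MitoTracker Red added for 1 h; cells fixed in 1% paraformaldehyde, mounted in Mowiol, and examined by confocal microscopy for nuclear and mitochondrial morphology.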

[33] = test system: ASPC1; test: Induction of apoptosis in human AsPC1 cells assessed as cell fractionation level at 200 nM after 72 hrs by Hoechst 33342 and mitotracker red staining based confocal microscopy; type: functional; in short: as §3
[34] = test system: ASPC1; test: Induction of apoptosis in human AsPC1 cells assessed as apoptotic body formation at 200 nM after 72 hrs by Hoechst 33342 and mitotracker red staining based confocal microscopy; type: functional, cell-based; in short: as §3
[35] = test system: ASPC1; test: Induction of apoptosis in human AsPC1 cells assessed as mitochondria enlargement at 200 nM after 72 hrs by Hoechst 33342 and mitotracker red staining based confocal microscopy; type: functional, cell-based; in short: as §3
[36] = test system: ASPC1; test: Induction of apoptosis in human AsPC1 cells assessed as mitochondria depolarization at 200 nM after 72 hrs by Hoechst 33342 and mitotracker red staining based confocal microscopy; type: functional, cell-based; in short: as §3
[37] = (§4) Toxicity in ip dosed C57BL/6 mouse measured after 24 to 48 hrs; type: organism-based; settings: C57BL/6, mouse, in vivo
In short: (§5)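 Acute toxicity: single doses given i.p. or i.v. to 6–8 wk C57BL/6 mice to determine LD100 and LD50; lethality observed 24–48 h after injection.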

[38] = test system: Mus musculus; test: as §4; type: organism-based; settings: mouse, in vivo; in short: as §5
[39] = (§6) Toxicity in iv dosed C57BL/6 mouse measured after 24 to 48 hrs; type: organism-based; settings: C57BL/6, mouse, in vivo; in short: as §5
[40] = test system: Mus musculus; test: as §6; type: organism-based; settings: mouse, in vivo; in short: as §5
[41] = test system: Mus musculus; test: Antitumor activity against mouse MMTV-Wnt-1 cells implanted in C57BL/6 mouse assessed as reduction in tumor volume at 0.4 mg/kg, iv once weekly for four weeks; type: functional, organism-based; set-up: dose 0.4 mg/kg
In short: (§7)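 C57BL/6 mice, 6–8 wk, inoculated subcutaneously with Wnt-1 tumor cells in 50 µl PBS into left inguinal fat pad under anesthesia. Treatment started at day 27 in mice with palpable tumors (n=7 per group). Compound in 200 µl saline given i.v. into orbital sinus at days 27, 34, 41, 48; controls received saline. Tumors measured by caliper twice weekly, volume (W²×L)/2. Study ended day 51.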

[42] = test system: Mus musculus; test: Toxicity in mouse MMTV-Wnt-1 cells implanted C57BL/6 mouse assessed as induction of weight loss at 0.4 mg/kg, iv once weekly for four weeks; type: organism-based; set-up: dose 0.4 mg/kg, route intravenous; settings: in vivo; in short: as §7
[43] = test system: Mus musculus; test: Toxicity in mouse MMTV-Wnt-1 cells implanted C57BL/6 mouse assessed as induction of neurological symptoms at 0.4 mg/kg, iv once weekly for four weeks; type: organism-based; set-up: dose 0.4 mg/kg, route intravenous; settings: in vivo; in short: as §7
[44] = test system: Mus musculus; test: Toxicity in mouse MMTV-Wnt-1 cells implanted C57BL/6 mouse assessed as induction of behavior changes at 0.4 mg/kg, iv once weekly for four weeks; type: organism-based; set-up: dose 0.4 mg/kg, route intravenous; settings: in vivo; in short: as §7

SMILES: COc1cc2c(c(OC)c1OC)-c1cc3cc(CO)oc3cc1[C@@H](NC(C)=O)CC2
Activity [1]: Toxic | Activity [2]: Toxic | Activity [3]: Toxic | Activity [4]: 40% | IC50 [5]: < 50 nM | IC50 [6]: < 20 nM | IC50 [7]: < 20 nM | IC50 [8]: < 20 nM | inhibition of growth at 100 µM [9]: 60% | inhibition of growth at 100 µM [10]: 60% | inhibition of growth at 100 µM [11]: 60% | inhibition of growth at 100 µM [12]: 60% | IC50 [13]: 0.08 molar ratio | Activity [14]: 14% | Activity [15]: 11% | Activity [16]: 22% | Activity [17]: 72% | Activity [18]: 6% | Ratio [19]: 0.3 | Activity [20]: 34% | Activity [21]: 62% | Activity [22]: 2.2% | Ratio [23]: 0.6 | Activity [24]: 27% | Activity [25]: 72% | Activity [26]: 1.2% | Ratio [27]: 0.7 | Activity [28]: 18% | Activity [29]: 80% | Activity [30]: 2.3% | Ratio [31]: 0.2 | Activity [32]: Active | Activity [33]: Active | Activity [34]: Active | Activity [35]: Active | Activity [36]: Active | LD50 [37]: 0.3 mg/kg | LD100 [38]: 0.8 mg/kg | LD50 [39]: 0.8 mg/kg | LD100 [40]: 2 mg/kg | growth inhibition (GI) [41]: Active | Activity [42]: Non-toxic | Activity [43]: Non-toxic | Activity [44]: Non-toxic

IC50 [13]: 0.3 molar ratio
SMILES: COc1cc2c(c(OC)c1OC)-c1cc3cc(C(C)O)oc3cc1[C@@H](NC(C)=O)CC2 (stereo not given in full)
IC50 [5]: < 200 nM | IC50 [6]: < 200 nM | IC50 [7]: < 200 nM | IC50 [8]: < 200 nM | inhibition of growth at 100 µM [9]: 60% | inhibition of growth at 100 µM [10]: 60% | inhibition of growth at 100 µM [11]: 60% | inhibition of growth at 100 µM [12]: 60% | Activity [14]: 29% | Activity [15]: 20%
